High-throughput results: PubChem BioAssay, Johns Hopkins Ion Channel Center
Rows were chosen to be rich in hits. Some 3.7% of all compounds tested hit in one or more screens of this group.
KCNQ1 block: inhibitors of human KCNQ1 channel, primary screen, cell-based, thallium flux, high-throughput | Potassium voltage-gated channel subfamily KQT member 1 (Homo sapiens), P51787 | CHO-K1 KCNQ1, FluxOR thallium flux fluorescence; hits give high values | B-score at 10 µM | 1.3% of 310,000 active;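 active = compounds whose thallium flux B-score, printed positive for inhibition, exceeds three library SD while starting fluorescence stays within three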;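 also: channel opened by potassium depolarization with thallium stimulus after 20 min compound exposure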
Target sequence (P51787 whole entry, looked up): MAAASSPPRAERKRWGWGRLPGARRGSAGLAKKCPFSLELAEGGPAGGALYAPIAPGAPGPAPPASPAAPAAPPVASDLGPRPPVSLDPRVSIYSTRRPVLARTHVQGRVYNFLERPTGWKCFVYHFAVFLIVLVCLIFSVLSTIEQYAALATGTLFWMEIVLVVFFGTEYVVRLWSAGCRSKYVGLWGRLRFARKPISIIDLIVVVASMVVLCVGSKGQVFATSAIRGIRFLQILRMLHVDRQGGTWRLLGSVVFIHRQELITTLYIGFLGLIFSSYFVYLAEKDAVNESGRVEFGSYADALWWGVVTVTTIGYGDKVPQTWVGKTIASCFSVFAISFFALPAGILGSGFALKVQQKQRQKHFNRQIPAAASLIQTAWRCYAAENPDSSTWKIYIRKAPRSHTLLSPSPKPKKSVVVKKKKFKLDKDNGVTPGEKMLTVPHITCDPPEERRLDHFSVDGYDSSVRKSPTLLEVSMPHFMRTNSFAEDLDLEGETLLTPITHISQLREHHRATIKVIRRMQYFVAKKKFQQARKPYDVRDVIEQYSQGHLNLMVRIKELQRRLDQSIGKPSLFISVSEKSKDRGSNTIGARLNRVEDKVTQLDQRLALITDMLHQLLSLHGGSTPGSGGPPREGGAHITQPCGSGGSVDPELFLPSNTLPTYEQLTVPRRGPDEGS
Kir21 block: inhibitors of mouse Kir2.1 inward-rectifier potassium channel | HEK293-Kir2.1, FluxOR thallium flux fluorescence; hits give low values | B-score at 10 µM | 0.85% of 310,000 active | AID 1672, 2009;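 active = fluorescence ratio B-score at or below minus 3 SD of library scores, with starting-brightness B-score within 2 SD, cut at about -4.2 in these data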;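 also: channel flux triggered by added potassium and thallium sulfate stimulus; B-score of peak minus minimum fluorescence over baseline after thallium stimulus; more negative B-score means stronger Kir2.1 block with less thallium influx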
hERG protect: hERG rescue from dofetilide block, primary screen, cell-based, CHO-hERG, FluxOR thallium flux, dofetilide IC70. Voltage-gated inwardly rectifying potassium channel KCNH2 (Homo sapiens), Q12809. dofetilide IC70 present. activation (rescue from dofetilide block), less the hit threshold, % at 10 µM. 0.51% of 310,000 active;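 active = activation above the mean of controls blocked by dofetilide plus 5 SD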;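 also: thallium influx through hERG after potassium depolarization seen as dye fluorescence rise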
KCNK9 inh: KCNK9 potassium channel inhibitors, primary screen, HEK293 cells, thallium flux; Potassium channel subfamily K member 9 (Homo sapiens), Q9NPC2; B-score at 10 µM; 1.2% of 310,000 active; FluxOR thallium flux fluorescence; hits give low values; AID 488922, 2010;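 active = ratio B-score over 3 SD below the library mean, with starting fluorescence within 5 SD of its mean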;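 also: negative B-score means less thallium flux so channel inhibition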
KCNK3 inh: human KCNK3 channel inhibitors, primary screen, CHO cells, FluxOR thallium flux, B-score. Potassium channel subfamily K member 3 (Homo sapiens), O14649. FluxOR fluorescence; hits give low values. B-score at 10 µM. 0.84% of 340,000 active;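 active = B-score under library mean minus 4 SD, starting fluorescence ratio at most library mean plus 5 SD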;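 also: more negative B-score means stronger inhibition of thallium flux through KCNK3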
KCNQ1 pot: potentiators or activators of KCNQ1 channel, primary screen, cell-based, thallium flux, high-throughput. Potassium voltage-gated channel subfamily KQT member 1 (Homo sapiens), P51787. CHO-K1 KCNQ1, thallium flux FluxOR fluorescence; hits give high values. B-score at 10 µM. 0.35% of 310,000 active. AID 2648, 2010;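 active = fluorescence ratio B-score, a plate-corrected score, at least three library SD, with initial intensity B-score within 5 SD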
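Material: CHO-K1 cells stably expressing KCNQ1. Medium: assay buffer for compound exposure, DMSO matched across wells. Reagent: K+/Tl+ depolarizing stimulus. Compound dosing: single-concentration screen. Times: 37 °C overnight plating, 90-min dark dye load, 20-min compound pretreatment. Technique: FluxOR Tl+ flux fluorescence.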
KCNQ1 inh valid: KCNQ1 potassium channel inhibitors, confirmation, cell-based, Tl flux, duplicate; KCNQ1 cell line, FluxOR thallium flux fluorescence; 93% of 1,600 active; inhibition, % at 10 µM; shares compounds with KCNQ1 block; AID 588353, 2011;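 active = primary screen active, with duplicate mean exceeding buffer control mean plus 3 SD of buffer wells, cut at about 28% in these data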
CHO Tl flux: thallium flux effects in parental CHO cells, counter-screen for KCNQ1 inhibitor project, cell-based, Tl flux; shares compounds with KCNQ1 block; parental CHO-K1, FluxOR thallium flux fluorescence ratio; hits give low values; zero means no signal rise above baseline; fluorescence ratio (Tl flux) at 10 µM; 21% of 1,600 active;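 active = mean of duplicate thallium-flux fluorescence ratios in parental host cells more than 5 SD below the buffer control mean, cut at about 0.38 in these data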;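 also: ratio is peak minus minimum fluorescence divided by baseline fluorescence; actives read low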
KCNQ1 APC inh: KCNQ1 channel inhibitors, confirmation, orthogonal assay, cell-based, automated electrophysiology. shares compounds with KCNQ1 block. KCNQ1-CHO cells, automated patch clamp current. calls only at 10 µM. 20% of 490 active. AID 624120, 2012;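 active = KCNQ1 current drop exceeding 3 SD of negative control wells, seen in both duplicate runs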;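 also: steady state current during a 2 s step from -80 to +40 mV; negative values mean current inhibition and positive values mean potentiation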
KCNQ2 spec: KCNQ2 channel inhibition, selectivity assay for KCNQ1 inhibitor project, cell-based. shares compounds with KCNQ1 block. KCNQ2 cells, FluxOR thallium flux fluorescence. inhibition, % at 10 µM. 71% of 1,600 active;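 active = mean percent inhibition of the KCNQ2 thallium signal more than 5 SD above the buffer-only control wells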;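 also: KCNQ2 expressed in CHO cells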
KCNQ1-KCNE1 inh: KCNQ1/KCNE1 channel inhibition, selectivity assay for KCNQ1 inhibitor project, CHO-K1 cells, thallium flux, FluxOR | shares compounds with KCNQ1 block | FluxOR thallium flux fluorescence | inhibition, % at 10 µM | 77% of 1,600 active | AID 652147, 2013;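 active = mean percent inhibition of duplicate wells above the buffer-only control mean plus 3 SD of those controls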
A number is an active result; i = inactive; nt = no result shown; + = active, no number.

SMILES	KCNQ1 block	Kir21 block	hERG protect	KCNK9 inh	KCNK3 inh	KCNQ1 pot	KCNQ1 inh valid	CHO Tl flux	KCNQ2 spec	KCNQ1-KCNE1 inh	others
O=C(CCN1CCOCC1)c1ccc2c(c1)OCCO2	8	i	i	i	i	i	64	0.36	i	60%
Cc1cccc(CSCCNC(=O)COc2ccc(Cl)cc2)c1	i	i	i	i	i	i	nt	nt	nt	nt
CC1CC(C)CN(CC(=O)N2CCCc3c2c(=O)oc2ccc(OCc4ccccc4)cc32)C1 (stereo unspecified)	9	i	i	i	i	i	110	i	100%	151%
COc1ccc(CC2(CO)CCN(CC3=Cc4cc(Cl)ccc4OC3)CC2)cc1	9	i	i	i	i	i	113.0	i	102.3%	i	KCNQ1 APC inh=i
Cn1c2c(c(=O)n(C)c1=O)C(C(F)(F)F)(C(F)(F)F)N=C(c1ccc(Cl)cc1)N2	7	i	i	i	i	i	62	i	i	i
O=C1CCN(Cc2ccccc2)CCN1CCOc1ccccc1	6	i	i	i	i	i	i	i	i	i
CC1CCN(C(=S)NC(=O)c2ccc(F)cc2)CC1	nt	nt	nt	nt	i	nt	nt	nt	nt	nt
CCOC(=O)C1=C(CC)Nc2ccccc2N=C1NC(=O)Nc1ccc(Cl)c(Cl)c1	11	i	i	-6.9	i	i	116	i	i	i	KCNQ1 APC inh=i
O=C(NC1CCCCC1)C(c1cccnc1)N(C(=O)c1ccc(Cl)nc1)C1CCCCC1 (stereo unspecified)	22	i	i	i	i	i	i	i	i	i
Cc1ccc(OCC(O)CN2CCC(Cc3ccccc3)CC2)c(C)c1 (stereo unspecified)	7	-4.6	i	i	i	i	31	i	76%	63%
Cc1ccc(NS(=O)(=O)c2c(C(=O)N3CCCCCC3)c(C)n(C)c2C)cc1C	i	i	i	i	i	i	nt	nt	nt	nt
COC(CNC(=O)c1ccc2c3c(onc13)-c1ccccc1C2=O)OC	6	i	i	i	i	i	+	0.086	i	i
Cc1ccc(NC(=O)Nc2ccc(F)cc2)cc1Cl	10	i	i	i	i	i	69.5	i	61.3%	i
Fc1ccc(C2=NN(c3ccccc3)C(c3ccco3)C2)cc1 (stereo unspecified)	i	i	i	i	i	i	nt	nt	nt	nt
Cc1cc(C(=O)CSc2nc3ccc(Cl)cc3[nH]2)c(C)n1CC1CCCO1 (stereo unspecified)	8	i	i	i	i	i	125.5	i	108.7%	121.0%	KCNQ1 APC inh=i
O=C(COC(=O)C1CCN(S(=O)(=O)c2ccc3c(c2)OCCO3)CC1)Nc1cccc2ccccc12	i	i	i	i	i	i	nt	nt	nt	nt
COc1cccc(NC(=O)Nc2ccc(C)c(Cl)c2)c1	6	i	i	i	i	i	76.5	i	i	i
Cc1cccc(CSCCNC(=S)Nc2ccccc2)c1	7	i	i	i	i	i	55.5	i	65.0%	98.5%
Cc1ccc(OCCN(C)C(=O)C2CCC(=O)N(CCCN3CCCC3=O)C2)cc1 (stereo unspecified)	i	i	i	i	i	i	nt	nt	nt	nt
Cc1cc(C2=CC(C)(c3cc(C)oc3C)Nc3nc(C(F)(F)F)nn32)c(C)o1 (stereo unspecified)	i	i	i	i	nt	i	nt	nt	nt	nt
Cc1ccc(-c2nc3ccccc3nc2-c2ccccc2)cc1	15	i	i	i	i	i	88	i	108%	152%	KCNQ1 APC inh=+
Cc1cc(C)nc(N2CCC(C(=O)N3CCN(c4cc(Cl)ccc4C)CC3)CC2)n1	9	i	i	i	i	i	139.5	i	111.0%	175.5%	KCNQ1 APC inh=i
COCCNC(=S)N(CCO)Cc1cc2cc3c(cc2[nH]c1=O)OCCO3	i	i	i	i	i	i	nt	nt	nt	nt
COC(=O)Cc1[nH]n(-c2ccccc2)c(=O)c1C=Nc1ccc(C)cc1	i	i	i	i	i	i	nt	nt	nt	nt
CC1=C(C(=O)OCC2CCCO2)C(c2ccc(F)cc2)NC(=O)N1 (stereo unspecified)	i	i	i	i	i	i	nt	nt	nt	nt
SMILES	KCNQ1 block	Kir21 block	hERG protect	KCNK9 inh	KCNK3 inh	KCNQ1 pot	KCNQ1 inh valid	CHO Tl flux	KCNQ2 spec	KCNQ1-KCNE1 inh	others
O=C(COC(=O)c1ccc(S(=O)(=O)N2CCCCC2)cc1)NCc1ccccc1	nt	nt	nt	nt	i	nt	nt	nt	nt	nt
O=C(CSc1ncn[nH]1)NCCOc1ccccc1	i	i	i	i	i	i	nt	nt	nt	nt
COC(=O)c1cc(=O)n(Cc2ccc3c(c2)OCO3)c(=Nc2ccccc2)s1	i	i	i	i	i	i	nt	nt	nt	nt
CN(c1cccc(NC(=O)Nc2cccc(Cl)c2)c1)S(C)(=O)=O	16	i	i	i	i	i	93	i	123%	82%
CCCC1(C(=O)OC)NC(c2ccc(OC)c(OC)c2)C2C(=O)N(c3cccc(C(C)=O)c3)C(=O)C21 (stereo unspecified)	i	i	i	i	i	i	nt	nt	nt	nt
COC(=O)C(C)Sc1nnc2n(-c3cccc(C)c3)c(=O)c3c4c(sc3n12)CCCC4 (stereo unspecified)	6	i	i	i	i	i	42.0	i	87.0%	52.0%
CCCN1C(=O)/C(=C/c2ccc(N3CCCC3)c(C)c2)NC1=S	i	i	i	i	i	i	nt	nt	nt	nt
Cn1c(O)c(/C=N/NC(=O)c2cc3ccccc3cc2O)c2ccccc21	17	i	i	i	i	i	101	0.32	i	i
Cc1ccc(C(=O)CC(=O)c2ccccc2C)c(O)c1	i	i	i	i	i	i	nt	nt	nt	nt
Cc1c(C)n(C(=O)CSc2nc3ccccc3[nH]2)c2ccccc12	7	i	i	i	i	i	139.0	i	123.7%	190.0%	KCNQ1 APC inh=i
CC1Sc2ccc(S(=O)(=O)N3CCC(C(=O)Nc4ccc(Cl)cc4)CC3)cc2NC1=O (stereo unspecified)	11	i	i	i	i	i	144.5	0.378	104.0%	167.5%
Cc1ccc(-c2cc3nc(C)cc(C)n3n2)cc1	i	i	i	i	i	i	nt	nt	nt	nt
